The source made the active and inactive calls. No cut-off for these calls is given here.
How the values were obtained:
T47D = test: Growth inhibition of human T47D cells after 48 hrs by sulforhodamine B assay; assay type: functional
KM12 = test: Growth inhibition of human KM12 cells after 48 hrs by sulforhodamine B assay; assay type: functional; settings: KM12, 48 h
Procedure, shortened: (§1)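 NCI 60-cell-line five-dose screen. Cells were plated at 5,000–40,000/well by doubling time and grown 24 h at 37 °C, 5% CO2. Time-zero plates were TCA-fixed. Drug from DMSO stock was tested at 0.01, 0.1, 1, 10 and 100 µM final for 48 h continuous exposure. Read-out was SRB at 515 nm. GI50 is the concentration giving 50% reduction in net protein increase versus untreated control.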

MOLT-4 = test: Growth inhibition of human MOLT4 cells assessed as cell growth at 10 '-7 M after 48 hrs by sulforhodamine B assay; assay type: functional; settings: MOLT-4, 48 h, read-out: Activity
OVCAR-8 = test: Growth inhibition of human OVCAR8 cells assessed as cell growth at 10 '-4 M after 48 hrs by sulforhodamine B assay; assay type: functional; settings: OVCAR-8, 48 h, read-out: Activity
LOX IMVI = test: Growth inhibition of human LOXIMVI cells after 48 hrs by sulforhodamine B assay; assay type: functional; procedure, shortened: as §1
UACC-257 = test: Growth inhibition of human UACC257 cells assessed as cell growth at 10 '-6 M after 48 hrs by sulforhodamine B assay; assay type: functional; settings: UACC-257, 48 h, read-out: Activity
CCRF-CEM = test: Growth inhibition of human CCRF-CEM cells assessed as growth inhibition at 10 uM after 48 hrs by sulforhodamine B assay; assay type: functional; settings: read-out: GI
Procedure, shortened: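 NCI-60 primary single-dose screen at 10^-5 M, 48 h continuous exposure. Adherent cells were fixed with cold TCA (10% final) and suspension cells with 16% final TCA, then stained with 0.4% SRB in 1% acetic acid. Bound dye was solubilized in 10 mM Tris base and read at 515 nm. Output is growth percent relative to untreated controls, and GI% is 100 minus growth percent.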

SF-295 = test: Growth inhibition of human SF295 cells assessed as cell growth at 10 '-4 M after 48 hrs by sulforhodamine B assay; assay type: functional; settings: SF-295, 48 h, read-out: Activity
COLO 205 = test: Growth inhibition of human COLO205 cells assessed as cell growth at 10 '-8 M after 48 hrs by sulforhodamine B assay; assay type: functional; settings: COLO 205, 48 h, read-out: Activity
UO-31 = test: Growth inhibition of human UO31 cells assessed as cell growth at 10 '-6 M after 48 hrs by sulforhodamine B assay; assay type: functional; settings: UO-31, 48 h, read-out: Activity
TK-10 [1] = test: Growth inhibition of human TK10 cells assessed as cell growth at 10 '-4 M after 48 hrs by sulforhodamine B assay; assay type: functional; settings: TK-10, 48 h, read-out: Activity
ACHN = test: Growth inhibition of human ACHN cells after 48 hrs by sulforhodamine B assay; assay type: functional
Procedure, shortened: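 NCI 60-cell-line five-dose screen at 0.01, 0.1, 1, 10 and 100 µM final. Cells were plated at 5,000–40,000/well and grown 24 h at 37 °C, 5% CO2, then exposed to drug continuously for 48 h. Adherent cells were fixed with cold TCA (10% final) and stained with SRB; absorbance read at 515 nm. GI50 is the concentration where [(Ti-Tz)/(C-Tz)]×100 = 50, with Tz plates fixed at drug addition.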

TK-10 [2] = test: Growth inhibition of human TK10 cells assessed as growth inhibition at 10 uM after 48 hrs by sulforhodamine B assay; assay type: functional; settings: TK-10, 48 h, read-out: GI
TK-10 [3] = test: Growth inhibition of human TK10 cells assessed as cell growth at 10 '-6 M after 48 hrs by sulforhodamine B assay; assay type: functional; settings: TK-10, 48 h, read-out: Activity
NCI-H460 = test: Growth inhibition of human NCI-H460 cells assessed as cell growth at 10 '-8 M after 48 hrs by sulforhodamine B assay; assay type: functional; settings: NCI-H460, 48 h, read-out: Activity
SK-MEL-5 = test: Growth inhibition of human SK-MEL-5 cells assessed as cell growth at 10 '-4 M after 48 hrs by sulforhodamine B assay; assay type: functional; settings: SK-MEL-5, 48 h, read-out: Activity
M14 = test: Growth inhibition of human M14 cells assessed as growth inhibition at 10 uM after 48 hrs by sulforhodamine B assay; assay type: functional; settings: M14, 48 h, read-out: GI
MDA-MB-435 = test: Growth inhibition of human MDA-MB-435 cells assessed as growth inhibition at 10 uM after 48 hrs by sulforhodamine B assay; assay type: functional, cell-based
U-251 = test: Growth inhibition of human U251 cells assessed as cell growth at 10 '-8 M after 48 hrs by sulforhodamine B assay; assay type: functional; settings: U-251, 48 h, read-out: Activity
HCT-15 = test: Growth inhibition of human HCT15 cells after 48 hrs by sulforhodamine B assay; assay type: functional; settings: HCT-15, 48 h; procedure, shortened: as §1
Malme-3M = test: Growth inhibition of human MALME-3M cells assessed as cell growth at 10 '-7 M after 48 hrs by sulforhodamine B assay; assay type: functional; settings: read-out: Activity
A549 = test: Growth inhibition of human A549 cells assessed as growth inhibition at 10 uM after 48 hrs by sulforhodamine B assay; assay type: functional; settings: A549, 48 h, read-out: GI
Procedure, shortened: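 Percent growth inhibition from the single 10^-5 M NCI-60 screen, reported as 100 minus growth percent. Growth percent was measured after 48 h drug exposure at 37 °C, 5% CO2, using TCA fixation, SRB staining and absorbance at 515 nm, against untreated controls and time-zero plates.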

[4] = Growth inhibition of human EKVX cells assessed as growth inhibition at 10 uM after 48 hrs by sulforhodamine B assay; assay type: functional; settings: read-out: GI
PC-3 = test: Growth inhibition of human PC3 cells assessed as growth inhibition at 10 uM after 48 hrs by sulforhodamine B assay; assay type: functional; settings: PC-3, 48 h, read-out: GI
HL-60(TB) = test: Growth inhibition of human HL-60(TB) cells after 48 hrs by sulforhodamine B assay; assay type: functional; settings: HL-60, 48 h
Procedure, shortened: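 NCI 60-cell-line five-dose screen over 0.01, 0.1, 1, 10 and 100 µM, with 48 h continuous exposure at 37 °C and 5% CO2 after 24 h pre-incubation (5,000–40,000 cells/well). Cells were TCA-fixed (10% final for adherent, 16% for suspension), stained with SRB and read at 515 nm. GI50 was solved from [(Ti−Tz)/(C−Tz)]×100 = 50 against time-zero plates.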

K562 = test: Growth inhibition of human K562 cells assessed as cell growth at 10 '-7 M after 48 hrs by sulforhodamine B assay; assay type: functional; settings: K562, 48 h, read-out: Activity
MCF7 = test: Growth inhibition of human MCF7 cells assessed as growth inhibition at 10 uM after 48 hrs by sulforhodamine B assay; assay type: functional; settings: MCF7, 48 h, read-out: GI
[5] = read-out: LD50 (the source's name)

Cc1cc(=O)oc2cc(OCCn3c(C)nn(-c4ccc(Cl)cc4)c3=O)ccc12
GI50 (T47D): 7550 nM
TGI (T47D): > 1000 nM
CC50 (T47D; [5]): > 1000 nM
GI50 (KM12): 1660 nM
TGI (KM12): > 1000 nM
CC50 (KM12; [5]): > 1000 nM
growth at 0.1 µM (MOLT-4): 109%
growth at 100 µM (OVCAR-8): 24%
GI50 (LOX IMVI): 4830 nM
TGI (LOX IMVI): > 1000 nM
CC50 (LOX IMVI; [5]): > 1000 nM
growth at 1 µM (UACC-257): 96%
inhibition of growth at 10 µM (CCRF-CEM): 86.6%
growth at 100 µM (SF-295): 16%
growth at 0.01 µM (COLO 205): 102%
growth at 1 µM (UO-31): 74%
growth at 100 µM (TK-10 [1]): -3%
GI50 (ACHN): 5590 nM
TGI (ACHN): > 1000 nM
CC50 (ACHN; [5]): > 1000 nM
inhibition of growth at 10 µM (TK-10 [2]): 40.4%
growth at 1 µM (TK-10 [3]): 114%
growth at 0.01 µM (NCI-H460): 104%
growth at 100 µM (SK-MEL-5): 4%
inhibition of growth at 10 µM (M14): 85.3%
growth inhibition (GI) (MDA-MB-435): Active
growth at 0.01 µM (U-251): 98%
GI50 (HCT-15): 3200 nM
TGI (HCT-15): > 1000 nM
CC50 (HCT-15; [5]): > 1000 nM
growth at 0.1 µM (Malme-3M): 104%
inhibition of growth at 10 µM (A549): 69.8%
inhibition of growth at 10 µM [4]: 41.3%
inhibition of growth at 10 µM (PC-3): 51.5%
GI50 (HL-60(TB)): 2800 nM
growth at 0.1 µM (K562): 106%
inhibition of growth at 10 µM (MCF7): 84.2%
